Experimental data reported in ChEMBL document CHEMBL4428035, “Urea derivates of ursolic, oleanolic and maslinic acid induce apoptosis and are selective cytotoxic for several human tumor cell lines” (Eur J Med Chem, 2016).
Activity calls are given as the source filed them. No cut-off for these calls is given here.

Key:
FaDu = experiment: Cytotoxicity against human FADU cells assessed as reduction in cell proliferation after 96 hrs by sulforhodamine B assay; assay type: functional, cell-based
518A2 = experiment: Cytotoxicity against human 518A2 cells assessed as reduction in cell proliferation after 96 hrs by sulforhodamine B assay; assay type: functional, cell-based; conditions: 518A2, 96 h
HT-29 = experiment: Cytotoxicity against human HT-29 cells assessed as reduction in cell proliferation after 96 hrs by sulforhodamine B assay; assay type: functional, cell-based; conditions: HT-29, 96 h
SW-1736 = experiment: Cytotoxicity against human SW1736 cells assessed as reduction in cell proliferation after 96 hrs by sulforhodamine B assay; assay type: functional, cell-based; conditions: SW-1736, 96 h
MCF7 = experiment: Cytotoxicity against human MCF7 cells assessed as reduction in cell proliferation after 96 hrs by sulforhodamine B assay; assay type: functional, cell-based; conditions: MCF7, 96 h
NIH3T3 = experiment: Cytotoxicity against mouse NIH/3T3 cells assessed as reduction in cell proliferation after 96 hrs by sulforhodamine B assay; assay type: ADME, cell-based; conditions: NIH3T3, 96 h
A549 = experiment: Cytotoxicity against human A549 cells assessed as reduction in cell proliferation after 96 hrs by sulforhodamine B assay; assay type: functional, cell-based; conditions: A549, 96 h
A2780 [1] = experiment: Cytotoxicity against human A2780 cells assessed as reduction in cell proliferation after 96 hrs by sulforhodamine B assay; assay type: functional, cell-based; conditions: A2780, 96 h
[2] = Selectivity index, ratio of EC50 for mouse NIH/3T3 cells to EC50 for human A2780 cells; conditions: NIH/3T3 cells versus A2780 cells
A2780 [3] = experiment: Induction of apoptosis in human A2780 cells assessed as necrotic cells at 10 uM after 24 hrs by Annexin V/propidium iodide staining based flow cytometry relative to control; assay type: functional
Procedure, shortened: (§1)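 Annexin V/propidium iodide staining of A2780 cells exposed to 10 µM compound for 24 h and 48 h, read by flow cytometry. Viable, apoptotic, necrotic and secondary-necrotic fractions were reported as relative changes versus untreated control (%).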

A2780 [4] = experiment: Cell cycle arrest in human A2780 cells assessed as decrease in G1/G0 phase at 10 uM after 48 hrs by FACS analysis; assay type: functional, cell-based
Procedure, shortened: (§2)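 Living A2780 cells treated with 10 µM test agent for 24 h and 48 h, then examined for cell-cycle distribution by FACS. Phase populations (Sub-G1, G1/G0, S, G2/M) were quantified by model fitting and expressed as arithmetic means of the population distribution (%).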

A2780 [5] = experiment: Cell cycle arrest in human A2780 cells assessed as decrease in S phase at 10 uM after 48 hrs by FACS analysis; assay type: functional, cell-based; procedure, shortened: as §2
A2780 [6] = experiment: Induction of apoptosis in human A2780 cells assessed as secondary necrotic cells at 10 uM after 24 hrs by Annexin V/propidium iodide staining based flow cytometry relative to control; assay type: functional; procedure, shortened: as §1
A2780 [7] = experiment: Cell cycle arrest in human A2780 cells assessed as decrease in G2/M phase at 10 uM after 24 hrs by FACS analysis; assay type: functional, cell-based; procedure, shortened: as §2
A2780 [8] = experiment: Cell cycle arrest in human A2780 cells assessed as increase in subG1 phase at 10 uM after 48 hrs by FACS analysis; assay type: functional, cell-based; procedure, shortened: as §2
A2780 [9] = experiment: Induction of apoptosis in human A2780 cells assessed as apoptotic cells at 10 uM after 24 hrs by Annexin V/propidium iodide staining based flow cytometry relative to control; assay type: functional; procedure, shortened: as §1
A2780 [10] = experiment: Induction of apoptosis in human A2780 cells assessed as viable cells at 10 uM after 24 hrs by Annexin V/propidium iodide staining based flow cytometry relative to control; assay type: functional; conditions: A2780, 24 h, read-out: Activity; procedure, shortened: as §1
A2780 [11] = experiment: Cell cycle arrest in human A2780 cells assessed as increase in S phase at 10 uM after 24 hrs by FACS analysis; assay type: functional, cell-based; procedure, shortened: as §2
A2780 [12] = experiment: Cell cycle arrest in human A2780 cells assessed as decrease in G1/G0 phase at 10 uM after 24 hrs by FACS analysis; assay type: functional, cell-based; procedure, shortened: as §2

Row | SMILES | EC50 (FaDu) [µM] | EC50 (518A2) [µM] | EC50 (HT-29) [µM] | EC50 (SW-1736) [µM] | EC50 (MCF7) [µM] | EC50 (NIH3T3) [µM] | EC50 (A549) [µM] | EC50 (A2780 [1]) [µM] | selectivity ratio [2] | Activity (A2780 [3]) [%] | Activity (A2780 [4]) | Activity (A2780 [5]) | Activity (A2780 [6]) [%] | Activity (A2780 [7]) | Activity (A2780 [8]) | Activity (A2780 [9]) [%] | change in viable cells vs control (%) at 10 µM (A2780 [10]) [%] | Activity (A2780 [11]) | Activity (A2780 [12])
1 | CO[C@@H]1C[C@]2(C)[C@H]3CC=C4[C@@H]5CC(C)(C)CC[C@]5(C(=O)NCc5ccccc5)CC[C@@]4(C)[C@]3(C)CC[C@H]2C(C)(C)[C@H]1OC | 17.2 | 18.1 | 14.3 | 20.5 | 14.6 | 14.7 | 15.3 |  |  |  |  |  |  |  |  |  |  |  | 
2 | CC(=O)O[C@H]1C[C@]2(C)[C@H]3CC=C4[C@@H]5CC(C)(C)CC[C@]5(C(=O)O)CC[C@@]4(C)[C@]3(C)CC[C@H]2C(C)(C)[C@@H]1OC(C)=O | 9.5 | 11.7 | 16.5 | 23.4 | 14.8 | 10 | 15.2 | 6.7 |  |  |  |  |  |  |  |  |  |  | 
3 | CC(=O)O[C@H]1C[C@]2(C)[C@H]3CC=C4[C@@H]5CC(C)(C)CC[C@]5(NC(=O)c5ccccc5)CC[C@@]4(C)[C@]3(C)CC[C@H]2C(C)(C)[C@H]1OC(C)=O |  | 3.5 | 6.8 | 6.8 | 16.8 | 12.2 | 11.1 | 3.1 |  |  |  |  |  |  |  |  |  |  | 
4 | CC1(C)CC[C@]2(C(=O)NCc3ccccc3)CC[C@]3(C)C(=CC[C@@H]4[C@@]5(C)C[C@H]6OC(C)(C)O[C@@H]6C(C)(C)[C@@H]5CC[C@]43C)[C@@H]2C1 | > 30 | 29.8 | 25.9 | > 30 | 14.6 | 21.6 | 26.4 | 12.9 |  |  |  |  |  |  |  |  |  |  | 
5 | CC(=O)O[C@H]1C[C@]2(C)[C@H]3CC=C4[C@@H]5[C@@H](C)[C@H](C)CC[C@]5(NC(=O)c5ccccc5)CC[C@@]4(C)[C@]3(C)CC[C@H]2C(C)(C)[C@H]1OC(C)=O |  | 7.9 | 11.7 | 14.9 | > 30 | 14.1 | 16.4 | 6.7 |  |  |  |  |  |  |  |  |  |  | 
6 | COCO[C@@H]1C[C@]2(C)[C@H]3CC=C4[C@@H]5CC(C)(C)CC[C@]5(C(=O)NCc5ccccc5)CC[C@@]4(C)[C@]3(C)CC[C@H]2C(C)(C)[C@H]1OCOC | 17.9 | 22.1 | 15.9 | 18.2 | 15.2 | 15 | 17.3 |  |  |  |  |  |  |  |  |  |  |  | 
7 | CC1(C)CC[C@]2(C(=O)NCc3ccccc3)CC[C@]3(C)C(=CC[C@@H]4[C@@]5(C)C[C@@H]6O[C@@H]6C(C)(C)[C@@H]5CC[C@]43C)[C@@H]2C1 | > 30 | 15.7 | 26.6 | > 30 | 8.6 | 20.5 | 25.8 | 8.6 |  |  |  |  |  |  |  |  |  |  | 
8 | CC(=O)O[C@@H]1C[C@]2(C)[C@H]3CC=C4[C@@H]5CC(C)(C)CC[C@]5(C(=O)NCCc5ccccc5)CC[C@@]4(C)[C@]3(C)CC[C@H]2C(C)(C)[C@H]1OC(C)=O | 2.8 | 1.2 | 6.1 | 5.2 | 5.8 | 9.5 | 9.2 |  |  |  |  |  |  |  |  |  |  |  | 
9 | CC(=O)O[C@@H]1C[C@]2(C)[C@H]3CC=C4[C@@H]5CC(C)(C)CC[C@]5(C(=O)NCc5ccccc5)CC[C@@]4(C)[C@]3(C)CC[C@H]2C(C)(C)[C@H]1OC(C)=O | 3.1 | 1.5 | 4.7 |  | 7.7 | 33.8 | 2.5 | 0.5 | 70 |  |  |  |  |  |  |  |  |  | 
10 | CO[C@@H]1C[C@]2(C)[C@H]3CC=C4[C@@H]5CC(C)(C)CC[C@]5(C(=O)NCc5ccccc5)CC[C@@]4(C)[C@]3(C)CC[C@H]2C(C)(C)[C@H]1O | 11.4 | 12.6 | 10.6 | 18.1 | 11.7 | 11.9 | 21.5 |  |  |  |  |  |  |  |  |  |  |  | 
11 | CC1(C)CC[C@]2(C(=O)NCc3ccccc3)CC[C@]3(C)C(=CC[C@@H]4[C@@]5(C)C[C@H]6OCO[C@@H]6C(C)(C)[C@@H]5CC[C@]43C)[C@@H]2C1 | > 30 | > 30 | 20.8 | > 30 | 16.7 | 13.9 | > 30 |  |  |  |  |  |  |  |  |  |  |  | 
12 | CC(=O)O[C@H]1C[C@]2(C)[C@H]3CC=C4[C@@H]5CC(C)(C)CC[C@]5(NC(=O)Oc5ccccc5)CC[C@@]4(C)[C@]3(C)CC[C@H]2C(C)(C)[C@H]1OC(C)=O |  | 4.4 | 8.5 | 7.3 | 5.8 | 15.4 | 8.5 | 2.4 |  | -1 | Active | Active | 3 | Active | Active | 2 | -4 | Active | Active
13 | CC(=O)O[C@H]1C[C@]2(C)[C@H]3CC=C4[C@@H]5[C@@H](C)[C@H](C)CC[C@]5(C(=O)Nc5ccccc5)CC[C@@]4(C)[C@]3(C)CC[C@H]2C(C)(C)[C@H]1OC(C)=O |  | 3.4 | 7.3 | 4.4 | 16.4 | > 60 | 8.9 | 3.3 |  |  |  |  |  |  |  |  |  |  | 
14 | CC(=O)O[C@H]1C[C@]2(C)[C@H]3CC=C4[C@@H]5CC(C)(C)CC[C@]5(C(=O)Nc5ccccc5)CC[C@@]4(C)[C@]3(C)CC[C@H]2C(C)(C)[C@H]1OC(C)=O |  | 2 | 2.6 | 2.7 | 1.8 | > 60 | 4.9 | 1.3 |  |  |  |  |  |  |  |  |  |  | 
15 | CC(=O)O[C@H]1C[C@]2(C)[C@H]3CC=C4[C@@H]5[C@@H](C)[C@H](C)CC[C@]5(NC(=O)Oc5ccccc5)CC[C@@]4(C)[C@]3(C)CC[C@H]2C(C)(C)[C@H]1OC(C)=O |  | 3.1 | 7.6 | 5.5 | 23.3 | > 30 | 10.1 | 1.6 |  |  |  |  |  |  |  |  |  |  | 
16 | CC1(C)CC[C@]2(C(=O)NCc3ccccc3)CC[C@]3(C)C(=CC[C@@H]4[C@@](C)(CC=O)[C@H](C(C)(C)C=O)CC[C@]43C)[C@@H]2C1 | 7 | 6 | 8.3 | 7.5 | 5.4 | 12.2 | 6.9 |  |  |  |  |  |  |  |  |  |  |  | 
17 | CC(=O)O[C@@H]1[C@H](OC(C)=O)C[C@]2(C)[C@H]3CC=C4[C@@H]5CC(C)(C)CC[C@]5(C(=O)O)CC[C@@]4(C)[C@]3(C)CC[C@H]2C1(C)C | 17.3 | 15.3 | 21.4 | 22 | 17.6 | 14.2 | 20.4 | 10.5 |  |  |  |  |  |  |  |  |  |  | 
18 | CC(=O)O[C@H]1C[C@]2(C)[C@H]3CC=C4[C@@H]5CC(C)(C)CC[C@]5(C(=O)O)CC[C@@]4(C)[C@]3(C)CC[C@H]2C(C)(C)[C@H]1OC(C)=O | > 30 |  | 18.8 | > 30 | 15.1 | 8 | 29.1 | 7.2 |  |  |  |  |  |  |  |  |  |  | 
19 | CC(=O)O[C@H]1C[C@]2(C)[C@H]3CC=C4[C@@H]5[C@@H](C)[C@H](C)CC[C@]5(NC(=O)Nc5ccccc5)CC[C@@]4(C)[C@]3(C)CC[C@H]2C(C)(C)[C@H]1OC(C)=O |  | 2.5 | 16 | 6.8 | 19.6 | > 120 | 12.4 | 1.5 |  |  |  |  |  |  |  |  |  |  | 
20 | CC(=O)O[C@@H]1C[C@]2(C)[C@H]3CC=C4[C@@H]5CC(C)(C)CC[C@]5(C(=O)Nc5ccccc5)CC[C@@]4(C)[C@]3(C)CC[C@H]2C(C)(C)[C@H]1OC(C)=O | 1.4 | 0.7 | 2.9 | 2.9 | 3.1 | 16 | 9.5 |  |  |  |  |  |  |  |  |  |  |  | 
21 | CC(=O)O[C@@H]1C[C@]2(C)[C@H]3CC=C4[C@@H]5CC(C)(C)CC[C@]5(C(=O)O)CC[C@@]4(C)[C@]3(C)CC[C@H]2C(C)(C)[C@H]1OC(C)=O | 17.8 | 23.1 |  |  | 16.6 |  |  |  |  |  |  |  |  |  |  |  |  |  | 
